Published values from different studies.
Each line is one published result; the experiments were not run side by side.
Target: Tyrosine-protein kinase Fes/Fps (FES, Homo sapiens, UniProt P07332)

Cn1nc(C(=O)NCc2ccc(C(=O)O)cc2)cc1-c1ccc2[nH]ccc2c1 — remaining binding (cell-free assay; competition with immobilised ligand; 0.1 µM): 95%
CN(C)c1ncc(F)c(-c2cnn3ncccc23)n1 — remaining binding (binding; 1 µM): 87%
O=C(NCCCN1CCOCC1)c1ccc(Nc2ncc(Cl)c(-c3ccc(Cl)s3)n2)cc1 — remaining binding (binding; competition with immobilised ligand; 1 µM): 62%
FC(F)(F)Oc1cccc(-c2cnc3ccc(-c4ccncc4)nn23)c1 — remaining binding (cell-free assay; competition with immobilised ligand; 5 µM): 84%
F[C@@H]1CCN(c2nccc(-c3cnn4ncccc34)n2)C1 — remaining binding (binding; 1 µM): 77%
Nc1ncc2c(n1)-c1c([nH]c3ccc(C#CC4CC4)cc13)CCCC2 — remaining binding (binding; competition with immobilised ligand; 1 µM): 100%
CCS(=O)(=O)c1cc2cc(C[C@@](O)(CC(C)(C)c3ccc(F)cc3C(N)=O)C(F)(F)F)[nH]c2cn1 — remaining binding (cell-free assay; competition with immobilised ligand; 1 µM): 100%
O=C(NCCCN1CCOCC1)c1ccc(Nc2nccc(-c3cc4ccccc4s3)n2)cc1 — remaining binding (binding; competition with immobilised ligand; 1 µM): 85%
C[C@@H](c1ccc(-n2cnc3c(N)ncnc32)cc1)N1CCc2nn(C)c(Cc3ccccc3)c2C1=O — remaining binding (binding; competition with immobilised ligand; 0.1 µM): 89%
CN(c1nccc(-c2cnn3ncccc23)n1)C1CC1 — remaining binding (binding; 1 µM): 100%
O=C(NCC1CCOCC1)c1n[nH]cc1NC(=O)c1c(F)cccc1F — remaining binding (binding; competition with immobilised ligand; 1 µM): 100%
N[C@@H]1CCN(c2nccc(-c3cnn4ncccc34)n2)C1 — remaining binding (binding; 1 µM): 100%
CNC(=O)Nc1ccc2c(c1)[C@@]1(CC2)OC(=O)N(CC(=O)N(Cc2ccc(F)cc2)[C@@H](C)C(F)(F)F)C1=O — remaining binding (cell-free assay; competition with immobilised ligand; 1 µM): 85%
CC1CCCN1c1nccc(-c2cnn3ncccc23)n1 (stereo not shown) — remaining binding (binding; 1 µM): 100%
CS(=O)(=O)N1CCCC(NC(=O)[C@H](CCC2CCCCC2)NC(=O)c2ccc(CNc3ncnc4c3nnn4-c3ccccc3)cc2)C1 (stereo partly shown) — remaining binding (cell-free assay; competition with immobilised ligand; 0.1 µM): 87%
O=C(c1ccc(Nc2ncc(Cl)c(-c3cc4ccccc4s3)n2)cc1)N1CCC(N2CCCC2)CC1 — remaining binding (binding; competition with immobilised ligand; 1 µM): 74%
COCCOc1nc(-c2ccc(Cl)nc2)nc2c1CN(C(=O)c1ncn3ccccc13)CC2 — remaining binding (cell-free assay; competition with immobilised ligand; 0.1 µM): 100%
C[C@H]1CCN(c2nccc(-c3cnn4ncccc34)n2)C1 — remaining binding (binding; 1 µM): 100%
Cc1c(NC(=O)c2cc(C(N)=O)nc3cc(F)ccc23)c(C(F)(F)F)nn1Cc1ccc(C(C)(C)C)cc1 — remaining binding (cell-free assay; competition with immobilised ligand; 1 µM): 100%
CN(C)c1nccc(-c2cnn3ncccc23)n1 — remaining binding (binding; 1 µM): 100%
COc1cc(-c2cn(C3CCc4c(F)cccc4N(CC(F)(F)F)C3=O)nn2)ccc1-n1cnc(C)c1 (stereo not shown) — remaining binding (cell-free assay; competition with immobilised ligand; 1 µM): 100%
COc1cnc(Nc2cccc(S(N)(=O)=O)c2)nc1N1CCN(c2ccccc2)C(=O)C1 — remaining binding (binding; competition with immobilised ligand; 1 µM): 100%
